Consider 4 compounds from ChEMBL document CHEMBL3774339, “Exploring Selective Inhibition of the First Bromodomain of the Human Bromodomain and Extra-terminal Domain (BET) Proteins” (J Med Chem, 2016).

The target of experiment [1] is Bromodomain-containing protein 3 (Homo sapiens, UniProt Q15059). The experiment can be described thus: Inhibition of human BRD3 bromodomain2 using H4KAc 5/8/12/16 peptide as substrate incubated overnight by HTRF assay. (In general: In TR-FRET formats the signal depends on donor and acceptor labels being close together.)
Sequence of Bromodomain-containing protein 3 (Q15059 whole entry): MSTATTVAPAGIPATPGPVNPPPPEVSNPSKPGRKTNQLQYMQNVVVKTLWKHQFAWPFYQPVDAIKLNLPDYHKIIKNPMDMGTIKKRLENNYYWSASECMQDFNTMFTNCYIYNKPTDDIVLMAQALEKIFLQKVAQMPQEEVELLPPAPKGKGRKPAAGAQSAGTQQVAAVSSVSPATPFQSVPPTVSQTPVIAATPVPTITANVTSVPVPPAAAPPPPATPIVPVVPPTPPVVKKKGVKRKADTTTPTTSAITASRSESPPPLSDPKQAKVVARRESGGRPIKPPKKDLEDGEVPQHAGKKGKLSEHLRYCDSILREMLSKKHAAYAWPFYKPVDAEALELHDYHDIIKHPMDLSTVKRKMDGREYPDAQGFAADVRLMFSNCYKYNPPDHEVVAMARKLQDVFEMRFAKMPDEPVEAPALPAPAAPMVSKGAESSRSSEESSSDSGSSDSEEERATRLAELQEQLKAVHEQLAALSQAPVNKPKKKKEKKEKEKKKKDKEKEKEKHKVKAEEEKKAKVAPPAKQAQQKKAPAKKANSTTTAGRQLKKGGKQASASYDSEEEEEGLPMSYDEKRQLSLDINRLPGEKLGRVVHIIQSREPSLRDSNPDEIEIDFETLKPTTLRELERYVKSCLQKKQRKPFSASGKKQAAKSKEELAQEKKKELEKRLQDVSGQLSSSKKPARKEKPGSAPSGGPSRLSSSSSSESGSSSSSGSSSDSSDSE
The species entered for experiment [2] is Homo sapiens. The experiment can be described thus: Selectivity ratio of IC50 for GST-tagged human BRD3 bromodomain1 to IC50 for GST-tagged human BRD4 bromodomain1.
Experiment [3] deals with Jurkat. The experiment can be described thus: Downregulation of c-Myc in human Jurkat cells assessed as expression level after 24 hrs by Western blot analysis. It is filed as functional, cell-based. In outline: (§1)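 Jurkat cells exposed to different compound concentrations in 0.5% DMSO for 24 h. c-Myc detected on blots loaded with 50 μg protein.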
For experiment [4], the system named is Jurkat. The experiment can be described thus: Downregulation of c-Myc in human Jurkat cells assessed as expression level at 1 uM after 24 hrs by Western blot analysis. The format is functional. The procedure, abridged:
as §1
For orientation: Immunoblotting shows a protein as a band on a membrane.

The target of experiment [5] is Bromodomain testis-specific protein (Homo sapiens, UniProt Q58F21). The experiment can be described thus: Inhibition of GST-tagged human BRDT bromodomain1 using H4KAc 5/8/12/16 peptide as substrate incubated overnight by HTRF assay.
The test system of experiment [6] is Jurkat. The experiment can be described thus: Antiproliferative activity against human Jurkat cells after 72 hrs by Cell Titer-Glo luminescence assay. The format is functional, cell-based. The procedure, abridged: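 Jurkat cell viability read across a range of compound concentrations after 72 h incubation at 37 °C. EC50 taken from the dose–response.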
Experiment [7] concerns the target T1, ATPase family AAA domain-containing protein 2 (Homo sapiens, UniProt Q6PL18).
T1 sequence (Q6PL18 whole entry): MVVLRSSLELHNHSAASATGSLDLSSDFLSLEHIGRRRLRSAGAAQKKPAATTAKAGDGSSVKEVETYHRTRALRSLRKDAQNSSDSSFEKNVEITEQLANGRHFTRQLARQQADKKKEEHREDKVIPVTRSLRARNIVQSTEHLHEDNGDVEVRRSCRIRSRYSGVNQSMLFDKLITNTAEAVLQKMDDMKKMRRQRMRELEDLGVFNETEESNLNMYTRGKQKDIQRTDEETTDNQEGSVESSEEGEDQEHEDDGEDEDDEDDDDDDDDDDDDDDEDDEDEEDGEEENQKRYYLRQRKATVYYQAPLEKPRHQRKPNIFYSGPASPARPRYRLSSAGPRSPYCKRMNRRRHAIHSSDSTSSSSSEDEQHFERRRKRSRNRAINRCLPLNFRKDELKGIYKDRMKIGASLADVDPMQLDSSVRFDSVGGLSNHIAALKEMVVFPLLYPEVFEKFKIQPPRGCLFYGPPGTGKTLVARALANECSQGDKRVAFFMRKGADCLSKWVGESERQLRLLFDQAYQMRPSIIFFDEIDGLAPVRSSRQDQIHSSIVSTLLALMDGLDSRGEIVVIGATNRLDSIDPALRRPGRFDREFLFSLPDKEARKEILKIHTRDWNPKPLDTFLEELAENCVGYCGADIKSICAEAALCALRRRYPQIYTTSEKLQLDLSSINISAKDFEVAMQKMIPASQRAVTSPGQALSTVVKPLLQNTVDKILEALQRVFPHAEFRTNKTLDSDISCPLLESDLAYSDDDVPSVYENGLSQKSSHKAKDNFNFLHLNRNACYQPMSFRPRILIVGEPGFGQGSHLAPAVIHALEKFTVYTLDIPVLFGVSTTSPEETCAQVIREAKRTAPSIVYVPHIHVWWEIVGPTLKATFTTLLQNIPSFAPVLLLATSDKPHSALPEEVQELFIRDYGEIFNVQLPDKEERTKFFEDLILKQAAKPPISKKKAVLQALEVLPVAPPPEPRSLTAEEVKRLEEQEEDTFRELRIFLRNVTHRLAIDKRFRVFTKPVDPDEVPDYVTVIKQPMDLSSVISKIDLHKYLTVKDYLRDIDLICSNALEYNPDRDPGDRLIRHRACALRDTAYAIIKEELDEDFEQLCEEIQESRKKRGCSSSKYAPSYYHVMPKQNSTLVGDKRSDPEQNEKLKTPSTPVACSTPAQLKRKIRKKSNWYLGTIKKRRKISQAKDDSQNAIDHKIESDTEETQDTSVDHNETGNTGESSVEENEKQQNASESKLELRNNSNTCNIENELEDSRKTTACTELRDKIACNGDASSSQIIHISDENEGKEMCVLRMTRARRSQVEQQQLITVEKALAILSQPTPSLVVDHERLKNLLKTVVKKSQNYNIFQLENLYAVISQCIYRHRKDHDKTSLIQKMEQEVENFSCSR
The experiment can be described thus: Inhibition of GST-tagged human ATAD2 using H4KAc 5/8/12/16 peptide as substrate incubated overnight by HTRF assay.

Experiment [8] is filed under the species Homo sapiens. Nature of the experiment: Selectivity ratio of IC50 for GST-tagged human BRD2 bromodomain1 to IC50 for GST-tagged human BRD4 bromodomain1.
Experiment [9] relates to Jurkat. Nature of the experiment: Downregulation of c-Myc in human Jurkat cells assessed as expression level at 10 uM after 24 hrs by Western blot analysis. It is filed as functional. In outline: as §1
The species entered for experiment [10] is Homo sapiens. Nature of the experiment: Selectivity ratio of IC50 for GST-tagged human BRDT bromodomain1 to IC50 for GST-tagged human BRD4 bromodomain1.
The test system of experiment [11] is Jurkat. Nature of the experiment: Downregulation of c-Myc in human Jurkat cells assessed as expression level at 50 uM after 24 hrs by Western blot analysis. The format is functional. The procedure, abridged: as §1
The target of experiment [12] is Bromodomain-containing protein 4 (Homo sapiens, UniProt O60885). The experiment can be described thus: Inhibition of GST-tagged human BRD4 bromodomain1 using H4KAc 5/8/12/16 peptide as substrate incubated overnight by HTRF assay.

Where only a bound is given, the exact number is not on record here.

Broadly, the IC50 is the concentration needed to halve the response being measured. Higher therefore signals weaker potency. Regarding `CCn1cnc2c1c(=O)[nH]c(=O)n2Cc1ccc(Cl)cc1`, it took 1.8 µM to reach half-maximal inhibition in experiment [1] (IC50).
For orientation: EC50 means the concentration needed to bring the measured effect to its halfway point. Higher therefore signals lower potency in that assay. Take `CCCCc1c(C)nc2nc(SCc3nc4c(c(=O)[nH]c(=O)n4CCCC)n3CC)nn2c1C`: the Ratio IC50 in experiment [2], in experiment [8] and in experiment [10] was above 10 throughout. Further, the Activity result is “Dose-dependent effect” in experiment [3]; 62% in experiment [4]; “Dose-dependent effect” in experiment [6]; 98% in [9]; 3% in [11]. Besides, the IC50 in [5] and in experiment [7] was above 100 µM throughout. In addition, in experiment [6], the midpoint of the response, the EC50, lay at 27 µM.
`CCn1c(CSc2n[nH]c(N)n2)nc2c1c(=O)[nH]c(=O)n2Cc1ccc(Cl)cc1` showed an IC50 in [5] above 100 µM.
Take `CCCCn1c(=O)[nH]c(=O)c2c1nc(CSc1n[nH]c(N)n1)n2CC`: the IC50 in experiment [12] was above 50 µM.
